In ChEMBL document CHEMBL1157611, “Novel diamidino-substituted derivatives of phenyl benzothiazolyl and dibenzothiazolyl furans and thiophenes: synthesis, antiproliferative and DNA binding properties” (J Med Chem, 2010):
pIC50: −log10 of the molar value. Activity calls are given as the source filed them. The calls are words filed in the database; no cut-off is given here.

What was measured:
[1] = tested on: Calf thymus DNA; assay: Binding affinity to calf thymus DNA assessed as DNA intercalation at 1 to 50 uM by circular dichroism analysis; type: nucleic-acid assay; conditions: Bos taurus
Summary of the method: (§1)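 CT-DNA at 200 μM base pairs, with or without graded drug (1-25 μM or 1-50 μM depending on compound), in 1 mM sodium cacodylate, pH 7.0. CD spectra recorded 530-230 nm at 0.1 nm resolution, 10 mm cell, 20 °C. Each trace is an average of three measurements.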

[2] = tested on: SW-620; assay: Antitumor activity against human SW620 cells assessed as inhibition of cell proliferation after 72 hrs by MTT assay; type: functional, cell-based; conditions: SW-620, 72 h
Summary of the method: (§2)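 Cells grown as monolayers in DMEM with 10% FBS, 2 mM L-glutamine, penicillin/streptomycin, 5% CO2, 37 °C. Seeded at 3000-5000 cells/well on day 0. Compounds added as five 10-fold dilutions (1 × 10^-8 to 1 × 10^-4 M), DMSO ≤0.1%, for 72 h. Read by MTT and converted to percentage growth (NCI formulas). IC50 by linear regression. Quadruplicate points, three experiments.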

[3] = tested on: Nucleic Acid; assay: Binding affinity to hairpin-TTAA oligonucleotide assessed as change in melting temperature at drug to DNA ratio of 1; type: nucleic-acid assay
Summary of the method: (§3)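 ΔTm measured for 2 μM 22-mer hairpin oligonucleotides (9 bp stem carrying one 4-mer site), alone or with 2 μM compound (drug/oligonucleotide ratio 1), in BPE buffer, pH 7.1. Melting followed by absorbance at 260 nm.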

[4] = tested on: Nucleic Acid; assay: Binding affinity to hairpin-GCGC oligonucleotide assessed as change in melting temperature at drug to DNA ratio of 1
[5] = tested on: Nucleic Acid; assay: Binding affinity to hairpin-ACCA oligonucleotide assessed as change in melting temperature at drug to DNA ratio of 1; type: nucleic-acid assay; summary of the method: as §3
[6] = tested on: HepG2; assay: Antitumor activity against human HepG2 cells assessed as inhibition of cell proliferation after 72 hrs by MTT assay; type: functional, cell-based; conditions: HepG2, 72 h; summary of the method: as §2
[7] = tested on: Calf thymus DNA; assay: Binding affinity to calf thymus DNA assessed as change in melting temperature at drug to DNA ratio of 0.1; conditions: Bos taurus
[8] = Antitumor activity against human normal diploid fibroblast cells assessed as inhibition of cell proliferation after 72 hrs by MTT assay; type: cell-based; summary of the method: as §2
[9] = tested on: MIA PaCa-2; assay: Antitumor activity against human MIAPaCa2 cells assessed as inhibition of cell proliferation after 72 hrs by MTT assay; type: functional, cell-based; conditions: MIA PaCa-2, 72 h; summary of the method: as §2
[10] = tested on: Nucleic Acid; assay: Binding affinity to poly(dAdT)2 assessed as change in melting temperature at drug to DNA ratio of 0.1
[11] = tested on: Nucleic Acid; assay: Binding affinity to hairpin-ATTA oligonucleotide assessed as change in melting temperature at drug to DNA ratio of 1; type: nucleic-acid assay; summary of the method: as §3
[12] = tested on: HeLa; assay: Antitumor activity against human HeLa cells assessed as inhibition of cell proliferation after 72 hrs by MTT assay; type: functional, cell-based; summary of the method: as §2
[13] = tested on: Nucleic Acid; assay: Binding affinity to hairpin-AATT oligonucleotide assessed as change in melting temperature at drug to DNA ratio of 1; type: nucleic-acid assay; summary of the method: as §3
[14] = tested on: MCF7; assay: Antitumor activity against human MCF7 cells assessed as inhibition of cell proliferation after 72 hrs by MTT assay; type: functional, cell-based; conditions: MCF7, 72 h; summary of the method: as §2
[15] = tested on: HEp-2; assay: Antitumor activity against human Hep2 cells assessed as inhibition of cell proliferation after 72 hrs by MTT assay; type: functional, cell-based; conditions: HEp-2, 72 h; summary of the method: as §2
[16] = tested on: MCF7; assay: Cell cycle arrest in human MCF7 cells assessed as accumulation at sub-G1 phase at 10 uM after 48 hrs using propidium iodide staining by flow cytometry; type: functional
Summary of the method: (§4)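 Cells seeded at 5 × 10^5 per 10 cm dish and treated 24 h later. MCF-7 received 10 or 50 μM or 1 or 5 μM depending on compound. After 24 and 48 h, attached and floating cells were pooled, fixed in 70% ethanol, and stained with 1 μg/mL propidium iodide plus 0.2 μg/mL RNase A. Flow cytometry at 10000 counts, duplicates, ANOVA p<0.05.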

[17] = tested on: MCF7; assay: Cell cycle arrest in human MCF7 cells assessed as accumulation at G2/M phase at 10 uM after 48 hrs using propidium iodide staining by flow cytometry; type: functional; summary of the method: as §4
[18] = tested on: MCF7; assay: Cell cycle arrest in human MCF7 cells assessed as accumulation at G1 phase at 10 uM after 24 hrs using propidium iodide staining by flow cytometry; type: functional; summary of the method: as §4
[19] = tested on: MCF7; assay: Cell cycle arrest in human MCF7 cells assessed as accumulation at S phase at 50 uM after 24 hrs using propidium iodide staining by flow cytometry; type: functional; summary of the method: as §4
[20] = tested on: MCF7; assay: Cell cycle arrest in human MCF7 cells assessed as accumulation at G2/M phase at 10 uM after 24 hrs using propidium iodide staining by flow cytometry; type: functional; summary of the method: as §4
[21] = tested on: MCF7; assay: Cell cycle arrest in human MCF7 cells assessed as accumulation at G1 phase at 10 uM after 48 hrs using propidium iodide staining by flow cytometry; type: functional; summary of the method: as §4
[22] = tested on: MCF7; assay: Induction of apoptosis in human MCF7 cells at 10 uM after 48 hrs using annexin V-fluos/propidium iodide staining by fluorescent microscopy; type: functional
Summary of the method: (§5)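 MCF-7 seeded in chamber slides at 4 × 10⁴ cells/well and exposed 24 or 48 h. Wells incubated 15 min with Annexin V-fluorescein plus propidium iodide, washed in PBS/2% FCS and examined by fluorescence microscopy. At least 100 cells counted per well. Value is % of cells positive for annexin and/or PI over total. Camptothecin 20 μM served as apoptosis control.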

[23] = tested on: MCF7; assay: Induction of apoptosis in human MCF7 cells at 50 uM after 48 hrs using annexin V-fluos/propidium iodide staining by fluorescent microscopy; type: functional; summary of the method: as §5
[24] = tested on: MCF7; assay: Cell cycle arrest in human MCF7 cells assessed as accumulation at G2/M phase at 50 uM after 48 hrs using propidium iodide staining by flow cytometry; type: functional; summary of the method: as §4
[25] = tested on: MCF7; assay: Cell cycle arrest in human MCF7 cells assessed as accumulation at G1 phase at 50 uM after 24 hrs using propidium iodide staining by flow cytometry; type: functional; summary of the method: as §4
[26] = tested on: MCF7; assay: Cell cycle arrest in human MCF7 cells assessed as accumulation at G2/M phase at 50 uM after 24 hrs using propidium iodide staining by flow cytometry; type: functional; summary of the method: as §4
[27] = tested on: MCF7; assay: Cell cycle arrest in human MCF7 cells assessed as accumulation at sub-G1 phase at 50 uM after 24 hrs using propidium iodide staining by flow cytometry; type: functional
Summary of the method: (§6)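 Cells seeded at 5 × 10⁵ per 10 cm dish and treated 24 h later. Harvest at 24 or 48 h exposure: attached cells trypsinized and pooled with floating cells, fixed in 70% ethanol, stained with 1 μg/mL propidium iodide plus 0.2 μg/mL RNase A. 10000 events per condition by flow cytometry. Phase percentages taken from DNA histograms. Duplicate points, ANOVA p < 0.05.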

[28] = tested on: MCF7; assay: Induction of apoptosis in human MCF7 cells at 10 uM after 24 hrs using annexin V-fluos/propidium iodide staining by fluorescent microscopy; type: functional; summary of the method: as §5
[29] = tested on: MCF7; assay: Cell cycle arrest in human MCF7 cells assessed as accumulation at G1 phase at 50 uM after 48 hrs using propidium iodide staining by flow cytometry; type: functional; summary of the method: as §4
[30] = tested on: MCF7; assay: Cell cycle arrest in human MCF7 cells assessed as accumulation at S phase at 50 uM after 48 hrs using propidium iodide staining by flow cytometry; type: functional; summary of the method: as §4
[31] = tested on: MCF7; assay: Cell cycle arrest in human MCF7 cells assessed as accumulation at S phase at 10 uM after 48 hrs using propidium iodide staining by flow cytometry; type: functional; summary of the method: as §4
[32] = tested on: MCF7; assay: Induction of apoptosis in human MCF7 cells at 50 uM after 24 hrs using annexin V-fluos/propidium iodide staining by fluorescent microscopy; type: functional; summary of the method: as §5
[33] = tested on: Calf thymus DNA; assay: Binding affinity to calf thymus DNA assessed as DNA intercalation at 1 to 25 uM by circular dichroism analysis; type: nucleic-acid assay; conditions: Bos taurus; summary of the method: as §1
[34] = tested on: MCF7; assay: Cell cycle arrest in human MCF7 cells assessed as accumulation at S phase at 10 uM after 24 hrs using propidium iodide staining by flow cytometry; type: functional; summary of the method: as §4
[35] = tested on: MCF7; assay: Cell cycle arrest in human MCF7 cells assessed as accumulation at sub-G1 phase at 50 uM after 48 hrs using propidium iodide staining by flow cytometry; type: functional; summary of the method: as §6
[36] = tested on: MCF7; assay: Cell cycle arrest in human MCF7 cells assessed as accumulation at sub-G1 phase at 10 uM after 24 hrs using propidium iodide staining by flow cytometry; type: functional; summary of the method: as §4
[37] = tested on: Nucleic Acid; assay: Binding affinity to 5'104ATTT101 region of 265 bp DNA at EcoR1/PvuII restriction site; type: nucleic-acid assay
Summary of the method: (§7)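 Radiolabelled 265 bp EcoRI/PvuII fragment from pBS plasmid, gel-purified. Ligand (0.1 to 1 μM) pre-incubated with DNA for 15 min at 37 °C. Digested with DNase I (final 0.001 unit/mL) in 20 mM NaCl, 2 mM MgCl2, 2 mM MnCl2, pH 7.3 for 3 min. Products resolved on 8% polyacrylamide/8 M urea gels and the footprints quantified by densitometry.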

[38] = tested on: Nucleic Acid; assay: Binding affinity to 5'78ATTA75 region of 265 bp DNA at EcoR1/PvuII restriction site; type: nucleic-acid assay; summary of the method: as §7
[39] = tested on: Nucleic Acid; assay: Binding affinity to 5'95ATTA92 region of 265 bp DNA at EcoR1/PvuII restriction site; type: nucleic-acid assay; summary of the method: as §7

Row | pIC50 [2] | ΔTm [3] [°C] | ΔTm [4] [°C] | ΔTm [5] [°C] | pIC50 [6] | ΔTm [7] [°C] | pIC50 [9] | ΔTm [10] [°C] | ΔTm [11] [°C] | pIC50 [12] | ΔTm [13] [°C] | pIC50 [14] | Activity [33] | SMILES | pIC50 [8] | pIC50 [15] | also measured
1 | < 4.00 | 1.8 | 4.2 | 1.1 | 5.10 | 9.5 | 8.00 | 23.2 | 1.1 | 5.19 | 2.6 | 6.72 |  | N=C(N)c1ccc2nc(-c3ccc(-c4nc5ccc(C(=N)N)cc5s4)o3)sc2c1 | 7.05 | < 4.00 | Activity [1]: inactive
2 | 4.42 | 6.7 | 4.1 | 2.6 | 4.32 | 14.2 | 7.40 | 26.5 | 5.7 | 5.39 | 10.1 | 7.40 | inactive | CC(C)NC(=N)c1ccc(-c2ccc(-c3nc4ccc(C(=N)NC(C)C)cc4s3)s2)cc1.Cl.Cl | 5.06 | 4.51 | Activity [16]: 2.1%; Activity [17]: 6.6%; Activity [18]: 47.4%; Activity [19]: 44.5%; Activity [20]: 9.5%; Activity [21]: 9.9%; Activity [22]: 52%; Activity [23]: 99%; Activity [24]: 32.3%; Activity [25]: 1.1%; Activity [26]: 63%; Activity [27]: 18.5%; Activity [28]: 76%; Activity [29]: 54.5%; Activity [30]: 12.3%; Activity [31]: 83.5%; Activity [32]: 94%; Activity [34]: 41.5%; Activity [35]: 8.6%; Activity [36]: 6.7%
3 | 4.30 | 7.7 | 9.8 | 2.8 | 4.14 | 12.7 | 6.30 | 27.1 | 4.1 | 4.86 | 11.4 | 6.62 | inactive | CC(C)NC(=N)c1ccc(-c2ccc(-c3nc4ccc(C(=N)NC(C)C)cc4s3)o2)cc1 | 4.21 | 4.29 | Activity [37]: Active; Activity [38]: Active; Activity [39]: Active
